Measured values: ChEMBL document CHEMBL3751707, “Silicon Incorporated Morpholine Antifungals: Design, Synthesis, and Biological Evaluation” (ACS Med Chem Lett, 2015)
In brackets after ≈: the same amount, converted by molar mass.

Tests used:
[1] = test system: Candida albicans; experiment: Effect on sterol profile of Candida albicans ATCC 24433 assessed as ergosterol level at 0.25 ug/ml for 24 hrs by spectrophotometry (reference value: 73.34 +/- 2.53 %); type: functional; conditions: in the assay text read “by GC-MS” for “by spectrophotometry”
In short: (§1)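 C. albicans ATCC 24433 grown with subinhibitory (<MIC) compound concentrations. Cellular sterols extracted. Sterol content read spectrophotometrically by scan at 230–300 nm, and individual intermediates quantified by GC–MS. Values are average % of total sterols from two experiments, with standard error of the mean.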

[2] = test system: Candida albicans; experiment: Effect on sterol profile of Candida albicans ATCC 24433 assessed as lichesterol level at 0.125 ug/ml for 24 hrs by spectrophotometry; type: functional; in short: as §1
[3] = test system: Nakaseomyces glabratus; experiment: Antifungal activity against Candida glabrata NCYC 388 after 72 hrs by broth microdilution method; type: functional; conditions: NCYC 388, 72 h
In short: (§2)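 CLSI broth microdilution against yeasts (M27-A3) and filamentous fungi (M38-A2). Read-outs: IC50 (concentration giving 50% growth inhibition), MIC, and MFC (minimum fungicidal concentration), all in μg/mL. Assay done twice in triplicate.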

[4] = test system: Cryptococcus neoformans; experiment: Antifungal activity against Cryptococcus neoformans ATCC 34664 after 24 to 36 hrs by broth microdilution method; type: functional, organism-based; in short: as §2
[5] = test system: Candida albicans; experiment: Effect on sterol profile of Candida albicans ATCC 24433 assessed as squalene level at 0.25 ug/ml for 24 hrs by spectrophotometry (reference value: 7.17 +/- 0.35 %); type: functional; in short: as §1
[6] = test system: Candida albicans; experiment: Antifungal activity against Candida albicans ATCC 10231 after 24 to 36 hrs by broth microdilution method; type: functional, organism-based; in short: as §2
[7] = test system: Candida albicans; experiment: Antifungal activity against Candida albicans ATCC 24433 after 24 to 36 hrs by broth microdilution method; type: functional, organism-based; in short: as §2
[8] = test system: Candida tropicalis; experiment: Antifungal activity against Candida tropicalis ATCC 750 after 72 hrs by broth microdilution method; type: functional; conditions: ATCC 750, 72 h; in short: as §2
[9] = test system: Candida tropicalis; experiment: Antifungal activity against Candida tropicalis ATCC 750 after 24 to 36 hrs by broth microdilution method; type: functional, organism-based; in short: as §2
[10] = test system: Aspergillus niger; experiment: Antifungal activity against Aspergillus niger ATCC 10578 after 72 hrs by broth microdilution method; type: functional; conditions: ATCC 10578, 72 h; in short: as §2
[11] = test system: Candida albicans; experiment: Effect on sterol profile of Candida albicans ATCC 24433 assessed as ergosterol level at 0.125 ug/ml for 24 hrs by spectrophotometry; type: functional; conditions: in the assay text read “ergostenol level” for “ergosterol level”; in short: as §1
[12] = test system: Cryptococcus neoformans; experiment: Antifungal activity against Cryptococcus neoformans ATCC 34664 after 72 hrs by broth microdilution method; type: functional; conditions: ATCC 34664, 72 h; in short: as §2
[13] = test system: Candida albicans; experiment: Effect on sterol profile of Candida albicans ATCC 24433 assessed as ergosterol level at 0.125 ug/ml for 24 hrs by spectrophotometry (reference value: 73.34 +/- 2.53 %); type: functional; in short: as §1
[14] = test system: Candida albicans; experiment: Effect on sterol profile of Candida albicans ATCC 24433 assessed as cholesta-5,24-dien-3-ol level at 0.125 ug/ml for 24 hrs by spectrophotometry (reference value: 3.58 +/- 0.52 %); type: functional; in short: as §1
[15] = test system: Candida albicans; experiment: Effect on sterol profile of Candida albicans ATCC 24433 assessed as cholesta-8,24-dien-3-ol,4-methyl-(3a',4a') level at 0.125 ug/ml for 24 hrs by spectrophotometry (reference value: 7.19 +/- 0.65 %); type: functional; in short: as §1
[16] = test system: Candida albicans; experiment: Antifungal activity against Candida albicans ATCC 24433 after 72 hrs by broth microdilution method; type: functional; conditions: ATCC 24433, 72 h; in short: as §2
[17] = test system: Candida albicans; experiment: Effect on sterol profile of Candida albicans ATCC 24433 assessed as ergosta-7,22-dien-3-ol,(3a'22E) level at 0.125 ug/ml for 24 hrs by spectrophotometry; type: functional; in short: as §1
[18] = Toxicity in human RBC assessed as hemolysis upto 128 ug/ml; type: cell-based; conditions: erythrocyte
[19] = test system: Candida albicans; experiment: Effect on sterol profile of Candida albicans ATCC 24433 assessed as squalene level at 0.125 ug/ml for 24 hrs by spectrophotometry (reference value: 7.17 +/- 0.35 %); type: functional; in short: as §1
[20] = test system: Aspergillus niger; experiment: Antifungal activity against Aspergillus niger ATCC 10578 after 48 hrs by broth microdilution method; type: functional, organism-based; conditions: ATCC 10578, 48 h; in short: as §2
[21] = test system: Candida albicans; experiment: Effect on sterol profile of Candida albicans ATCC 24433 assessed as lichesterol level at 0.25 ug/ml for 24 hrs by spectrophotometry; type: functional; conditions: in the assay text read “by GC-MS” for “by spectrophotometry”; in short: as §1
[22] = test system: Candida albicans; experiment: Effect on sterol profile of Candida albicans ATCC 24433 assessed as cholesta-8,24-dien-3-ol,4-methyl-(3a',4a') level at 0.25 ug/ml for 24 hrs by spectrophotometry (reference value: 7.19 +/- 0.65 %); type: functional; conditions: in the assay text read “by GC-MS” for “by spectrophotometry”; in short: as §1
[23] = test system: Candida albicans; experiment: Antifungal activity against Candida albicans ATCC 10231 after 72 hrs by broth microdilution method; type: functional; conditions: ATCC 10231, 72 h; in short: as §2
[24] = test system: Candida albicans; experiment: Effect on sterol profile of Candida albicans ATCC 24433 assessed as ergosta-7,22-dien-3-ol,(3a'22E) level at 0.25 ug/ml for 24 hrs by spectrophotometry; type: functional; conditions: in the assay text read “by GC-MS” for “by spectrophotometry”; in short: as §1
[25] = test system: Candida albicans; experiment: Effect on sterol profile of Candida albicans ATCC 24433 assessed as ignosterol level at 0.25 ug/ml for 24 hrs by spectrophotometry; type: functional; conditions: in the assay text read “by GC-MS” for “by spectrophotometry”; in short: as §1
[26] = test system: Candida albicans; experiment: Effect on sterol profile of Candida albicans ATCC 24433 assessed as ergosterol level at 0.25 ug/ml for 24 hrs by spectrophotometry; type: functional; conditions: in the assay text read “ergostenol level” for “ergosterol level”; in short: as §1
[27] = test system: Nakaseomyces glabratus; experiment: Antifungal activity against Candida glabrata NCYC 388 after 24 to 36 hrs by broth microdilution method; type: functional, organism-based; in short: as §2
[28] = Toxicity in human RBC assessed as hemolysis at 512 ug/ml; type: cell-based, Erythrocyte; conditions: red blood cells, read-out: Activity
[29] = Metabolic stability in human liver microsomes after 30 mins by LC-MS/MS analysis; type: ADME; conditions: read-out: Stability
In short: (§3)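 Test compounds were incubated 30 min with liver microsomes (human or mouse, per line), and values are reported as % metabolic stability after 30 min.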

[30] = test system: Candida albicans; experiment: Effect on sterol profile of Candida albicans ATCC 24433 assessed as ignosterol level at 0.125 ug/ml for 24 hrs by spectrophotometry; type: functional; in short: as §1
[31] = Metabolic stability in mouse liver microsomes after 30 mins by LC-MS/MS analysis; type: ADME; conditions: read-out: Stability; in short: as §3
[32] = test system: Candida albicans; experiment: Effect on sterol profile of Candida albicans ATCC 24433 assessed as cholesta-5,24-dien-3-ol level at 0.25 ug/ml for 24 hrs by spectrophotometry (reference value: 3.58 +/- 0.52 %); type: functional; conditions: in the assay text read “by GC-MS” for “by spectrophotometry”; in short: as §1
[33] = test system: HEK293; experiment: Cytotoxicity against HEK293 cells after 24 hrs by MTT assay; type: cell-based; conditions: Homo sapiens, HEK293, 24 h
[34] = Toxicity in human RBC assessed as partial hemolysis at 256 ug/ml; type: cell-based; conditions: erythrocyte

IC50 [4] [µg/mL]	MIC [4] [µg/mL]	IC50 [6] [µg/mL]	MIC [6] [µg/mL]	IC50 [7] [µg/mL]	MIC [7] [µg/mL]	IC50 [9] [µg/mL]	MIC [9] [µg/mL]	IC50 [20] [µg/mL]	MIC [20] [µg/mL]	IC50 [27] [µg/mL]	MIC [27] [µg/mL]	Compound	Activity [1] [%]	MFC [3] [µg/mL]	MFC [8] [µg/mL]	MFC [10] [µg/mL]	MFC [12] [µg/mL]	MFC [16] [µg/mL]	Activity [18]	MFC [23] [µg/mL]	also measured
0.031 (≈ 0.0976 µM)	0.125 (≈ 0.394 µM)	0.1 (≈ 0.315 µM)	0.25 (≈ 0.787 µM)	0.028 (≈ 0.0882 µM)	1 (≈ 3.15 µM)	0.173 (≈ 0.545 µM)	0.5 (≈ 1.57 µM)	0.125 (≈ 0.394 µM)	0.5 (≈ 1.57 µM)	0.038 (≈ 0.12 µM)	0.125 (≈ 0.394 µM)	CCC(C)(C)c1ccc(CC(C)CN2C[C@@H](C)O[C@@H](C)C2)cc1 (some centres undefined) [AMOROLFINE]	6.13	32 (≈ 101 µM)	> 256	> 256	64 (≈ 202 µM)	8 (≈ 25.2 µM)	Non-toxic	32 (≈ 101 µM)	Activity [2]: 8.26%; Activity [5]: 17.08%; Activity [11]: 11.56%; Activity [13]: 30.16%; Activity [14]: 0.44%; Activity [15]: 12.26%; Activity [17]: 15.28%; Activity [19]: 22.04%; Activity [21]: 32.13%; Activity [22]: 12.03%; Activity [24]: 15.81%; Activity [25]: 11.11%; Activity [26]: 5.71%
0.079 (≈ 0.247 µM)	0.125 (≈ 0.391 µM)	0.25 (≈ 0.782 µM)	0.5 (≈ 1.56 µM)	0.043 (≈ 0.135 µM)	0.125 (≈ 0.391 µM)	0.164 (≈ 0.513 µM)	0.5 (≈ 1.56 µM)	0.5 (≈ 1.56 µM)	2 (≈ 6.26 µM)	0.017 (≈ 0.0532 µM)	0.125 (≈ 0.391 µM)	CC(Cc1ccc([Si](C)(C)C)cc1)CN1C[C@@H](C)O[C@@H](C)C1 (some centres undefined)	11.12	2 (≈ 6.26 µM)	64 (≈ 200 µM)	256 (≈ 801 µM)	2 (≈ 6.26 µM)	0.5 (≈ 1.56 µM)	Non-toxic	1 (≈ 3.13 µM)	hemolysis at 512 ug/ml [28]: 7%; remaining at 0.5 h [29]: 27.3%; Activity [2]: 29.84%; Activity [5]: 13.82%; Activity [30]: 7.23%; remaining at 0.5 h [31]: 6.2%; Activity [32]: 0.87%; Activity [11]: 5.19%; Activity [13]: 15.52%; Activity [14]: 15.34%; Activity [15]: 5.36%; Activity [19]: 21.52%; Activity [22]: 27.78%; Activity [25]: 42.29%; Activity [26]: 4.12%
3.77 (≈ 11.8 µM)	8 (≈ 25.1 µM)	1 (≈ 3.14 µM)	2 (≈ 6.28 µM)	1.55 (≈ 4.87 µM)	4 (≈ 12.6 µM)	5.87 (≈ 18.4 µM)	16 (≈ 50.2 µM)	1.25 (≈ 3.92 µM)	2 (≈ 6.28 µM)	1.63 (≈ 5.12 µM)	2 (≈ 6.28 µM)	CNC1CCN(CC(C)Cc2ccc([Si](C)(C)C)cc2)CC1 (centres undefined)		4 (≈ 12.6 µM)	16 (≈ 50.2 µM)	64 (≈ 201 µM)	8 (≈ 25.1 µM)	8 (≈ 25.1 µM)	Non-toxic	2 (≈ 6.28 µM)	IC50 [33]: 9.81 µg/mL (≈ 30.8 µM); Activity [34]: Toxic
